In brackets after ≈: the same amount, converted by molar mass. Activity calls are given as the source filed them. The rule behind the calls is not given here.
Assays:
Streptococcus pyogenes = experiment: Antibacterial activity against Streptococcus pyogenes after 24 hrs; format: functional
In short: (§1)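 Broth microdilution MIC per NCCLS protocol in Mueller Hinton broth. Strains grown on nutrient agar at 37 °C for 24 h, then suspended in normal saline with 0.05% Tween 20. Inoculum was a McFarland-matched suspension diluted into medium. Compounds were dissolved in DMSO at 1 mg/mL stock and serially twofold diluted, top concentration 50 µg/mL. Plates incubated 35 °C, moist dark chamber, 24 h. MIC read spectrophotometrically.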

Bacillus cereus = experiment: Antibacterial activity against Bacillus cereus MTCC 430 after 24 hrs; format: functional; settings: MTCC 430, 24 h; in short: as §1
Staphylococcus aureus [1] = experiment: Antibacterial activity against methicillin-resistant Staphylococcus aureus ATCC 70069 after 24 hrs; format: functional; settings: ATCC 70069, 24 h
Enterococcus faecalis = experiment: Antibacterial activity against Enterococcus faecalis MTCC 439 after 24 hrs; format: functional; settings: MTCC 439, 24 h; in short: as §1
Staphylococcus aureus [2] = experiment: Antibacterial activity against […] Staphylococcus aureus ATCC 29213 after 24 hrs; format: functional; settings: ATCC 29213, 24 h
Staphylococcus aureus [3] = experiment: Antibacterial activity against floxacin and methicillin-resistant Staphylococcus aureus ATCC 25923 after 24 hrs; format: functional; settings: ATCC 25923, 24 h
Pseudomonas aeruginosa = experiment: Antibacterial activity against Pseudomonas aeruginosa ATCC BAA427 after 24 hrs; format: functional, organism-based; in short: as §1
Klebsiella pneumoniae = experiment: Antibacterial activity against Klebsiella pneumoniae ATCC 27736 after 24 hrs; format: functional; settings: ATCC 27736, 24 h; in short: as §1
Escherichia coli = experiment: Antibacterial activity against Escherichia coli ATCC 9637 after 24 hrs; format: functional, organism-based; in short: as §1

| SMILES | MIC (Streptococcus pyogenes) [µM] | MIC (Bacillus cereus) [µM] | MIC (Staphylococcus aureus [1]) [µM] | MIC (Enterococcus faecalis) [µM] | MIC (Staphylococcus aureus [2]) [µM] | MIC (Staphylococcus aureus [3]) [µM] | Activity (Pseudomonas aeruginosa) | MIC (Klebsiella pneumoniae) [µM] | Activity (Escherichia coli) |
| --- | --- | --- | --- | --- | --- | --- | --- | --- | --- |
| CC(=O)NC[C@H]1CN(c2ccc(N3CCN(C(=O)C4CC(c5ccc(Cl)c(Cl)c5)=NO4)CC3)c(F)c2)C(=O)O1 (mixture of isomers) | 0.329 | 0.156 | 0.329 | 0.329 | 2.7 | 0.329 | inactive | 0.329 | inactive |
| CC(=O)NC[C@H]1CN(c2ccc(N3CCN(C(=O)C4CC(c5cccc(C(F)(F)F)c5)=NO4)CC3)c(F)c2)C(=O)O1 (mixture of isomers) | 1.35 | 1.35 | 1.35 | 1.35 | 2.7 | 1.35 | inactive | 2.7 | inactive |
| CC(=O)NC[C@H]1CN(c2ccc(N3CCN(C(=O)C4CC(c5ccc(C(F)(F)F)cc5)=NO4)CC3)c(F)c2)C(=O)O1 (mixture of isomers) | 0.676 | 0.676 | 0.676 | 0.329 | 2.7 | 0.676 | inactive | 0.676 | inactive |
| CC(=O)NC[C@H]1CN(c2ccc(N3CCN(C(=O)C4CC(c5ccccc5)=NO4)CC3)c(F)c2)C(=O)O1 (mixture of isomers) | 24.6 | 24.6 | 24.6 | 24.6 | 24.6 | 24.6 | inactive | 24.6 | inactive |
| CC(=O)NC[C@H]1CN(c2ccc(N3CCN(C(=O)C4CC(c5cccs5)=NO4)CC3)c(F)c2)C(=O)O1 (mixture of isomers) | 12.1 | 6.06 | 24.3 | 24.3 | 24.3 | 6.06 | inactive | 6.06 | inactive |
| CC(=O)NC[C@H]1CN(c2ccc(N3CCN(C(=O)C4CC(c5ccsc5)=NO4)CC3)c(F)c2)C(=O)O1 (mixture of isomers) | 12.1 | 12.1 | 6.06 | 12.1 | 24.3 | 12.1 | inactive | 6.06 | inactive |
| CC(=O)NC[C@H]1CN(c2ccc(N3CCN(C(=O)C4CC(c5ccccn5)=NO4)CC3)c(F)c2)C(=O)O1 (mixture of isomers) | 0.372 | 0.765 | 1.53 | 0.372 | 1.53 | 0.765 | inactive | 0.765 | inactive |
| CC(=O)NC[C@H]1CN(c2ccc(N3CCN(C(=O)C4CC(c5ccc(F)cc5)=NO4)CC3)c(F)c2)C(=O)O1 (mixture of isomers) | 0.74 | 0.74 | 0.74 | 0.74 | 0.74 | 0.74 | inactive | 1.48 | inactive |
| CC(=O)NC[C@H]1CN(c2ccc(N3CCN(C(=O)C4CC(c5ccc(Cl)cc5)=NO4)CC3)c(F)c2)C(=O)O1 (mixture of isomers) | 0.349 | 0.35 | 0.35 | 0.35 | 2.87 | 0.166 | inactive | 0.166 | inactive |
| COc1ccc(C2=NOC(C(=O)N3CCN(c4ccc(N5C[C@H](CNC(C)=O)OC5=O)cc4F)CC3)C2)cc1O (mixture of isomers) | 0.703 | 0.342 | 0.703 | 0.342 | 0.703 | 0.342 | inactive | 0.342 | inactive |
| CC(=O)NC[C@H]1CN(c2ccc(N3CCN(C(=O)C4CC(c5ccc6c(c5)OCO6)=NO4)CC3)c(F)c2)C(=O)O1 (mixture of isomers) | 0.344 | 0.344 | 0.344 | 0.344 | 2.82 | 0.163 | inactive | 0.163 | inactive |
| CC(=O)NC[C@H]1CN(c2ccc(N3CCN(C(=O)C4CC(c5ccc(C)cc5)=NO4)CC3)c(F)c2)C(=O)O1 (mixture of isomers) | 0.746 | 0.363 | 1.49 | 0.746 | 2.98 | 0.363 | inactive | 0.363 | inactive |
| CC(=O)NC[C@H]1CN(c2ccc(N3CCN(C(=O)C4CC(c5cccc([N+](=O)[O-])c5)=NO4)CC3)c(F)c2)C(=O)O1 (mixture of isomers) | 0.704 | 0.162 | 0.704 | 0.0866 | 0.704 | 0.343 | inactive | 0.704 | inactive |
| CC(=O)NC[C@H]1CN(c2ccc(N3CCN(C(=O)C4CC(c5ccco5)=NO4)CC3)c(F)c2)C(=O)O1 (mixture of isomers) | 0.781 | 1.56 | 1.56 | 0.781 | 6.25 | 0.781 | inactive | 1.56 | inactive |
| CC(=O)NC[C@H]1CN(c2ccc(N3CCN(C(=O)C4CC(c5ccc(F)c(F)c5)=NO4)CC3)c(F)c2)C(=O)O1 (mixture of isomers) | 0.349 | 0.349 | 0.349 | 0.349 | 0.716 | 0.349 | inactive | 0.716 | inactive |
| CC(=O)NC[C@H]1CN(c2ccc(N3CCOCC3)c(F)c2)C(=O)O1 [LINEZOLID] | 4.63 (≈ 1.56 µg/mL) | 2.31 (≈ 0.781 µg/mL) | 4.63 (≈ 1.56 µg/mL) | 9.26 (≈ 3.12 µg/mL) | 9.26 (≈ 3.12 µg/mL) | 4.63 (≈ 1.56 µg/mL) |  | 4.63 (≈ 1.56 µg/mL) |  |
| CN[C@H](CC(C)C)C(=O)N[C@H]1C(=O)N[C@@H](CC(N)=O)C(=O)N[C@H]2C(=O)N[C@H]3C(=O)N[C@H](C(=O)N[C@H](C(=O)O)c4cc(O)cc(O)c4-c4cc3ccc4O)[C@H](O)c3ccc(c(Cl)c3)Oc3cc2cc(c3O[C@@H]2O[C@H](CO)[C@@H](O)[C@H](O)[C@H]2O[C@H]2C[C@](C)(N)[C@H](O)[C@H](C)O2)Oc2ccc(cc2Cl)[C@H]1O [VANCOMYCIN] | 0.262 (≈ 0.38 µg/mL) | 0.128 (≈ 0.185 µg/mL) | 4.21 (≈ 6.1 µg/mL) | 0.525 (≈ 0.761 µg/mL) | 1.05 (≈ 1.52 µg/mL) | 0.262 (≈ 0.38 µg/mL) |  | 0.262 (≈ 0.38 µg/mL) |  |

From ChEMBL document CHEMBL1157001, “Synthesis and antibacterial evaluation of isoxazolinyl oxazolidinones: Search for potent antibacterial” (2009)
